{
  "source": "paper PMC10053325",
  "about": "(Cell chemical biology, 2020)",
  "key": {"SMAD4^R361H-SMAD3 PPI [1]": {"target": "T1, SMAD4^R361H-SMAD3 PPI (Homo sapiens, UniProt Q13485, R361H)", "test": "TR-FRET assay for SMAD4^R361H/SMAD3 PPI in HEK293T cell lysate", "type": "binding", "conditions": "primary screening, compounds 20 μM"}, "SMAD4^D351H/SMAD3 PPI": {"target": "SMAD4^D351H/SMAD3 PPI (Homo sapiens, UniProt Q13485, D351H)", "sequence (Q13485 whole entry D351H)": "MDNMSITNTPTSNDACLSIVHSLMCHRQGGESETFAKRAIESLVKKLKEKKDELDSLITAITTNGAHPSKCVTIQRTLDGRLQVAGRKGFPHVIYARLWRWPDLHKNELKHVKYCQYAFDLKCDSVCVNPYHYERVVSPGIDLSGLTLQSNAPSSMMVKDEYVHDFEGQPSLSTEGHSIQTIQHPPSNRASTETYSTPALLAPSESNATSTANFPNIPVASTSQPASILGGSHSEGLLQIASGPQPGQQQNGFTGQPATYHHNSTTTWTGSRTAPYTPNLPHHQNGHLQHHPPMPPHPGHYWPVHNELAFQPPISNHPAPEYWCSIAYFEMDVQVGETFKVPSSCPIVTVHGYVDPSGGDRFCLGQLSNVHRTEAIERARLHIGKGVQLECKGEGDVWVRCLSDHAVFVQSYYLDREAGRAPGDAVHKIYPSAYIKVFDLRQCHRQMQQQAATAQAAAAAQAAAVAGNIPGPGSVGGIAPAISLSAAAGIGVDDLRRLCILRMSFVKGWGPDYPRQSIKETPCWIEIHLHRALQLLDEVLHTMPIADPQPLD", "sequence (P84022 whole entry partner)": "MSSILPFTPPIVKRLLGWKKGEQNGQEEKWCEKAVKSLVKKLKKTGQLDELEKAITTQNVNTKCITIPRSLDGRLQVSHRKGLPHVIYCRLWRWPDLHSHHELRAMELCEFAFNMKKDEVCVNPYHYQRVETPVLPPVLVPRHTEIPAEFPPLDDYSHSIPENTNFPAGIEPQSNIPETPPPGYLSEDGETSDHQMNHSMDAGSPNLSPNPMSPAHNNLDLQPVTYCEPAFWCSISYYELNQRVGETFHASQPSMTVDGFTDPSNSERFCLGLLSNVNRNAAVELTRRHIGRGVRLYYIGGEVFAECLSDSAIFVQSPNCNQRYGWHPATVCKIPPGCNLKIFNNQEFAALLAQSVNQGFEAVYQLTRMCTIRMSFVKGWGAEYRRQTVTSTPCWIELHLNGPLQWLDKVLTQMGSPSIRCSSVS", "test": "GST pull-down assay of GST-SMAD4-D351H with VF-SMAD3 in cell lysate", "type": "binding", "conditions": "versus DMSO control", "method_in_brief": "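HEK293T cells co-transfected with Venus-flag-SMAD3 and mutant GST-SMAD4 and lysed after 48 h in 0.5% Triton X-100 buffer (20 mM Tris-HCl, 150 mM NaCl, 5% glycerol, 2 mM EDTA). Lysate incubated with test compound 3 h rotating at 4°C, then glutathione beads 2 h at 4°C. Beads washed three times, boiled in SDS buffer, and bound SMAD3 detected by western blot.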"}, "[2]": {"target": "SMAD4^R361H interaction with R-SMADs (Homo sapiens, UniProt Q13485, R361H)", "sequence (Q13485 whole entry R361H)": "as the sequence (Q13485 whole entry D351H) above, with H351D, R361H counted along it", "sequence (P84022 whole entry partner)": "as the sequence (P84022 whole entry partner) above", "test": "R-SMADs selectivity profiling by TR-FRET", "type": "binding", "conditions": "dose-response AUC; SMAD1/2/3/5/8"}, "[3]": {"tested_on": "isogenic HCT116 R361H cells", "test": "Colony formation assay", "type": "cell-based, human", "conditions": "TGF-β 10 ng/mL, Ro-31-8220 1 μM, Go-6983 10 μM, 15-day treatment", "method_in_brief": "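Single-cell suspensions seeded at 1,000 to 2,000 cells/well in 6-well plates, treated next day with TGF-β, test compound, or the combination. Agent-containing medium renewed every 3 days for 15 days. Colonies stained with crystal violet and colony area quantified from images. Mean ± SD, three independent experiments; Student's t-test.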"}, "SMAD4 WT": {"target": "T2, SMAD4 WT (Homo sapiens, UniProt Q13485)", "T2 sequence (Q13485 1-552)": "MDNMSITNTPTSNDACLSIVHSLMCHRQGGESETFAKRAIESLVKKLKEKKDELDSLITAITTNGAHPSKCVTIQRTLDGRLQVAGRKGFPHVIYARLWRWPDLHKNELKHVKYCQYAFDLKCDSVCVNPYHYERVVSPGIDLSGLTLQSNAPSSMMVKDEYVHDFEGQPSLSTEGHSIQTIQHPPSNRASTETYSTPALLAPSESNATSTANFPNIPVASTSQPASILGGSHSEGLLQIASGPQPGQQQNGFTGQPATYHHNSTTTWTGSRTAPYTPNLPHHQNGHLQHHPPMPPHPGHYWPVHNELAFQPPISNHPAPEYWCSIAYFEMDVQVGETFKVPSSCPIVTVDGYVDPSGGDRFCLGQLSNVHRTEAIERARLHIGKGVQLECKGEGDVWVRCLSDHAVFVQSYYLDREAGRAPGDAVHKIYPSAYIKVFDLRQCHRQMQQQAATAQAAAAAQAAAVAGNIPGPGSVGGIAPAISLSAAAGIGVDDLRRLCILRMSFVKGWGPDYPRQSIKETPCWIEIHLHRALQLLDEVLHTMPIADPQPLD", "test": "Cellular thermal shift assay", "type": "cell-based", "conditions": "HCT116 cells, 10 μM for 8 h, compared with the DMSO control", "method_in_brief": "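Cells at 60% confluency in 100 mm dishes given 10 μM test compound for 8 h. Pellets in PBS aliquoted and heated at 45~65 °C for 3 min, lysed by three liquid nitrogen/25 °C freeze-thaw cycles, spun 20,000g for 20 min at 4 °C. Soluble SMAD protein western-blotted with actin loading control. Thermal curves from densitometry; mean ± SD, three independent experiments.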"}, "SMAD4^R361H": {"target": "T3, SMAD4^R361H (Homo sapiens, UniProt Q13485, R361H)", "T3 sequence (Q13485 1-552 R361H)": "T2 sequence (Q13485 1-552) with R361H", "test": "Cycloheximide", "type": "cell-based", "conditions": "RCM-1 cells, CHX chase", "method_in_brief": "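RCM-1 cells grown 24 h in 24-well plates, then given 100 μg/mL cycloheximide with test compound or DMSO. At each time point cells scraped into 2X SDS sample buffer and boiled 5 min. Run on 10% SDS-PAGE and blotted with anti-SMAD4; SMAD4 densitometry normalized to β-actin. Performed three times.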"}, "SMAD4^R361H-SMAD3 PPI [4]": {"target": "T1, SMAD4^R361H-SMAD3 PPI", "test": "Endogenous co-immunoprecipitation of SMAD4 complex in RCM-1 cells", "type": "cell-based", "conditions": "10 μM for 8 h, endogenous proteins", "method_in_brief": "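RCM-1 cells in 100 mm dishes exposed to 10 μM test compound or DMSO for 8 h, then lysed in PBS by sonication. About 1.5 mg total protein per IP incubated with antibody overnight at 4 °C, then with protein […] agarose beads 4 h at 4 °C. Beads washed four times in PBS; eluates probed for SMAD3 by western blot.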"}, "[5]": {"tested_on": "SMAD4/SMAD3 transcriptional activity (SBE-luc)", "test": "SBE-driven luciferase reporter assay", "type": "cell-based, human", "conditions": "isogenic HCT116 R361H cells pre-treated with compound", "method_in_brief": "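[…] cells in 6-well plates co-transfected with SBE4-Luc (1 μg) and Renilla (0.1 μg) plasmids. After 24 h, cells pretreated 6 h with test compound, then stimulated with TGF-β for 18 h. Dual-Glo read-out as Firefly/Renilla ratio, expressed as TGF-β-induced fold-of-change; assays repeated three times.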"}, "[6]": {"tested_on": "isogenic HCT116 R361H cells", "test": "Transcriptome profiling", "type": "cell-based, human", "conditions": "TGF-β 10 ng/mL, compound 1 μM"}, "[7]": {"tested_on": "isogenic HCT116 cells (SMAD4 R361H, null)", "test": "Western blot of TGF-β-induced p15, p21, N-cadherin and Vimentin proteins", "type": "cell-based, human", "conditions": "R361H mutant cells, TGF-β 10 ng/mL, compound 1 μM", "method_in_brief": "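Isogenic HCT116 SMAD4-null or R361H cells treated with TGF-β (10 ng/mL) and/or test compound (1 μM). Lysates run on 10% SDS-PAGE and transferred to nitrocellulose (100 V, 2 h, 4°C). Membranes blocked 1 h in 5% milk/TBST, probed overnight at 4°C, and developed by chemiluminescence. Representative of three independent experiments.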"}, "[8]": {"tested_on": "isogenic HCT116 R361H cells", "test": "Flow cytometry-based cell-cycle analysis", "design": "species or system human", "conditions": "TGF-β 10 ng/mL, Ro-31-8220 1 μM, Go-6983 10 μM", "method_in_brief": "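Cells serum-starved 24 h, then placed in 10% FBS medium with TGF-β (10 ng/mL) and/or test compound for 24 h. Fixed in 70% ethanol overnight at 4°C, RNase-treated (1 mg/ml, 30 min, 37°C), stained with 40 μg/ml PI for 30 min. 5,000 cells per sample analysed by flow cytometry; % G1/S given as mean ± SD of three independent experiments.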"}, "[9]": {"tested_on": "isogenic HCT116 cells (SMAD4 WT, null, R361H)", "test": "Cell viability assay", "type": "cell-based, human", "method_in_brief": "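Isogenic HCT116 WT, SMAD4-null and R361H cells given TGF-β (10 ng/mL), test compound, or both; vehicle/DMSO controls. CellTiter-Blue added and incubated at 37°C. Fluorescence read at Ex 545/Em 615 nm, medium-only blank subtracted, normalized to untreated controls (% C). Mean ± SD of three independent experiments; Student's t-test.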"}},
  "note": "Substitutions are numbered along the chain they refer to.",
  "data": [
    {"compound": "COc1ccc2c(c1)c(C1=C(c3c[nH]c4ccccc34)C(=O)NC1=O)cn2CCCN(C)C", "note": "[Go-6983]", "values": [
      {"measurement": "potentiation effect (ΔTR-FRET) compared with the DMSO control", "setting": "SMAD4^R361H-SMAD3 PPI [1]", "value": "> 40", "unit": "%"},
      {"measurement": "SMAD3 level in the D351H GST pull-down complex", "setting": "SMAD4^D351H/SMAD3 PPI", "value": "significantly restored"},
      {"measurement": "compound-induced TR-FRET signal for SMAD4^R361H with SMAD3 compared with other R-SMADs", "setting": "[2]", "value": "significantly higher"},
      {"measurement": "colony area in combination with TGF-β", "setting": "[3]", "value": "A similar effect"}
    ]},
    {"compound": "Cn1cc(C2=C(c3cn(CCCSC(=N)N)c4ccccc34)C(=O)NC2=O)c2ccccc21", "note": "[Ro-31-8220]", "values": [
      {"measurement": "potentiation effect (ΔTR-FRET) compared with the DMSO control", "setting": "SMAD4^R361H-SMAD3 PPI [1]", "value": "> 40", "unit": "%"},
      {"measurement": "SMAD3 level in the D351H GST pull-down complex", "setting": "SMAD4^D351H/SMAD3 PPI", "value": "significantly restored"},
      {"measurement": "increase of Tm (ΔTm) of SMAD4 WT", "setting": "SMAD4 WT", "value": "but not WT or SMAD3"},
      {"measurement": "SMAD4^R361H protein half-life compared with DMSO control", "setting": "SMAD4^R361H", "value": "no significant difference"},
      {"measurement": "SMAD4^R361H protein half-life", "setting": "SMAD4^R361H; compound-treated", "value": "about 2 h"},
      {"measurement": "compound-induced TR-FRET signal for SMAD4^R361H with SMAD3 compared with other R-SMADs", "setting": "[2]", "value": "significantly higher"},
      {"measurement": "amount of SMAD3 in the SMAD4-R361H immune-complex", "setting": "SMAD4^R361H-SMAD3 PPI [4]", "value": "drastically restored"},
      {"measurement": "TGF-β-induced SBE-luc activity", "setting": "[5]", "value": "restored to a level similar to that of the WT cells"},
      {"measurement": "response to TGF-β in terms of DEGs", "setting": "[6]", "value": "reestablished to a similar degree to that of WT cells"},
      {"measurement": "TGF-β-induced expression of p15, p21, N-cadherin and Vimentin proteins", "setting": "[7]", "value": "significant increase"},
      {"measurement": "sensitivity to TGF-β-induced G1/S cell-cycle arrest", "setting": "[8]", "value": "regained sensitivity"},
      {"measurement": "sensitivity to TGF-β-induced growth suppression (cell viability)", "setting": "[9]; SMAD4 R361H cells, with TGF-β 10 ng/mL, Ro-31-8220 1 μM, Go-6983 10 μM", "value": "restored the sensitivity"},
      {"measurement": "growth inhibition, compound alone", "setting": "[9]; SMAD4 WT, null and R361H cells, 1 μM", "value": "did not result in any significant growth inhibition"},
      {"measurement": "colony area in combination with TGF-β", "setting": "[3]", "value": "significantly decreased colony area"}
    ]}
  ]
}
